Activity calls are given as the source filed them. The calls are words filed in the database; no cut-off is given here.
Assays:
[1] = Displacement of [125I]DMIC from amyloid beta (1 to 42) peptide
Summary of the method: (§1)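 Aβ(1-42) aggregated at 0.25 mg/mL in 10 mM sodium phosphate, 1 mM EDTA, pH 7.4, 37 °C for 42 h with gentle constant shaking. Competition against [125I]DMIC. Bound and free separated by GF/B filtration, filter radioactivity read by γ counter. IC50 from displacement curves of three independent experiments, Ki by Cheng-Prusoff.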

[2] = system: Brain; assay: Biodistribution in normal ddY mouse brain at 3.7 MBq, iv after 60 mins; assay type: ADME, organism-based; details: in vivo, 1 h
Summary of the method: (§2)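 Tracer (3.7 MBq) in 100 μL saline with 10% EtOH and 1 mg/mL ascorbic acid, injected into tail vein of 5-week-old ddY mice (22-25 g). Groups of five killed at each time; organs removed, weighed, radioactivity γ-counted and expressed as % injected dose per gram, mean ± SD of 4-5 mice.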

[3] = system: Blood; assay: Biodistribution in normal ddY mouse blood at 3.7 MBq, iv after 10 mins; assay type: ADME, organism-based; details: in vivo; summary of the method: as §2
[4] = system: Blood; assay: Biodistribution in normal ddY mouse blood at 3.7 MBq, iv after 60 mins; assay type: ADME, organism-based; details: in vivo, 1 h; summary of the method: as §2
[5] = system: Blood; assay: Biodistribution in normal ddY mouse blood at 3.7 MBq, iv after 30 mins; assay type: ADME, organism-based; details: in vivo, 0.5 h; summary of the method: as §2
[6] = system: Brain; assay: Biodistribution in normal ddY mouse brain at 3.7 MBq, iv after 2 mins; assay type: ADME, organism-based; details: in vivo; summary of the method: as §2
[7] = system: Brain; assay: Biodistribution in normal ddY mouse brain at 3.7 MBq, iv after 30 mins; assay type: ADME, organism-based; details: in vivo, 0.5 h; summary of the method: as §2
[8] = system: Blood; assay: Biodistribution in normal ddY mouse blood at 3.7 MBq, iv after 2 mins; assay type: ADME, organism-based; details: in vivo; summary of the method: as §2
[9] = system: Brain; assay: Biodistribution in normal ddY mouse brain at 3.7 MBq, iv after 10 mins; assay type: ADME, organism-based; details: in vivo; summary of the method: as §2
[10] = Binding affinity to amyloid beta (1 to 42) peptide; summary of the method: as §1
[11] = biological target: Amyloid-beta precursor protein (Homo sapiens) (UniProt P05067); assay: Binding affinity to beta amyloid plaques in human Alzheimer's disease patient brain at 54 uCi/200 uL by autoradiography; details: tested as the 18F-labelled form
[12] = system: Amyloid-beta precursor protein (Homo sapiens), P05067 [K670N,M671L]; assay: Binding affinity to human recombinant APP695 K670N and M671L Swedish double mutant plaques expressed in Tg2576 mouse brain at 100 uM after 10 mins by amyloid beta-protein immunohistostaining
Summary of the method: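 Female Tg2576 and age-matched wild-type mice, 20 months old; brains frozen on dry ice, cut into 10 μm serial sections. Slides incubated 10 min with 100 μM compound in 50% EtOH, washed twice 3 min in 50% EtOH, fluorescence read with excitation 450-490 nm and 520 nm long-pass. Adjacent sections immunostained for Aβ with DAB.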

[13] = system: Bone; assay: Biodistribution in normal ddY mouse bone at 3.7 MBq, iv after 10 mins; assay type: ADME, organism-based, Bone element; details: in vivo; summary of the method: as §2
[14] = system: Bone; assay: Biodistribution in normal ddY mouse bone at 3.7 MBq, iv after 30 mins; assay type: ADME, organism-based, Bone element; details: in vivo, 0.5 h; summary of the method: as §2
[15] = system: Bone; assay: Biodistribution in normal ddY mouse bone at 3.7 MBq, iv after 60 mins; assay type: ADME, organism-based, Bone element; details: in vivo, 1 h; summary of the method: as §2
[16] = system: Bone; assay: Biodistribution in normal ddY mouse bone at 3.7 MBq, iv after 2 mins; assay type: ADME, organism-based, Bone element; details: in vivo; summary of the method: as §2

## CNc1ccc(/C=C/C(=O)c2ccc(OCCF)cc2)cc1
[1]
  Ki: 197 nM

## CN([11CH3])c1ccc(/C=C/C(=O)c2ccc(F)cc2)cc1
[2]
  Drug uptake: 1.04 % ID/g
[3]
  Drug uptake: 1.6 % ID/g
[4]
  Drug uptake: 1.4 % ID/g
[5]
  Drug uptake: 0.39 % ID/g
[6]
  Drug uptake: 3.68 % ID/g
[7]
  Drug uptake: 1.04 % ID/g
[8]
  Drug uptake: 2.61 % ID/g
[9]
  Drug uptake: 1.53 % ID/g

## Nc1ccc(/C=C/C(=O)c2ccc(OCCF)cc2)cc1
[1]
  Ki: 679 nM

## CNc1ccc(/C=C/C(=O)c2ccc(OCCOCCOCCF)cc2)cc1
[1]
  Ki: 471 nM

## CNc1ccc(/C=C/C(=O)c2ccc(OCCOCCF)cc2)cc1
[1]
  Ki: 216 nM

## Nc1ccc(/C=C/C(=O)c2ccc(F)cc2)cc1
[1]
  Ki: 663 nM

## CNc1ccc(/C=C/c2ccc(OCCOCCOCC[18F])cc2)cc1 [FLORBETABEN F18]
[10]
  Ki: 6.7 nM

## Nc1ccc(/C=C/C(=O)c2ccc(OCCOCCOCCF)cc2)cc1
[1]
  Ki: 790 nM

## CN(C)c1ccc(/C=C/C(=O)c2ccc(I)cc2)cc1
[1]
  Ki: 13.1 nM

## CN(C)c1ccc(/C=C/C(=O)c2ccc(F)cc2)cc1
[1]
  Ki: 49.8 nM

## CNc1ccc(/C=C/C(=O)c2ccc(F)cc2)cc1
[1]
  Ki: 234 nM

## CN([11CH3])c1ccc(/C=C/C(=O)c2ccc(OCCOCCOCCF)cc2)cc1
[2]
  Drug uptake: 0.35 % ID/g
[3]
  Drug uptake: 1.52 % ID/g
[4]
  Drug uptake: 0.68 % ID/g
[5]
  Drug uptake: 1.01 % ID/g
[6]
  Drug uptake: 4.31 % ID/g
[7]
  Drug uptake: 0.64 % ID/g
[8]
  Drug uptake: 2.44 % ID/g
[9]
  Drug uptake: 1.38 % ID/g

## CN([11CH3])c1ccc(/C=C/C(=O)c2ccc(OCCF)cc2)cc1
[2]
  Drug uptake: 2.26 % ID/g
[3]
  Drug uptake: 2.73 % ID/g
[4]
  Drug uptake: 2.22 % ID/g
[5]
  Drug uptake: 2.12 % ID/g
[6]
  Drug uptake: 6.01 % ID/g
[7]
  Drug uptake: 2.57 % ID/g
[8]
  Drug uptake: 3.65 % ID/g
[9]
  Drug uptake: 3.24 % ID/g

## CN(C)c1ccc(/C=C/C(=O)c2ccc(OCCF)cc2)cc1
[1]
  Ki: 45.7 nM

## CN(C)c1ccc(/C=C/C(=O)c2ccc(OCCOCCF)cc2)cc1
[1]
  Ki: 20 nM

## CN(C)c1ccc(-c2cn3cc(I)ccc3n2)cc1
[1]
  Ki: 28 nM

## CN([11CH3])c1ccc(/C=C/C(=O)c2ccc(OCCOCCF)cc2)cc1
[2]
  Drug uptake: 1 % ID/g
[3]
  Drug uptake: 2.28 % ID/g
[4]
  Drug uptake: 1.44 % ID/g
[5]
  Drug uptake: 2.54 % ID/g
[6]
  Drug uptake: 4.73 % ID/g
[7]
  Drug uptake: 1.14 % ID/g
[8]
  Drug uptake: 3.48 % ID/g
[9]
  Drug uptake: 2.23 % ID/g

## Nc1ccc(/C=C/C(=O)c2ccc(OCCOCCF)cc2)cc1
[1]
  Ki: 1050 nM

## CN(C)c1ccc(/C=C/C(=O)c2ccc(OCCOCCOCCF)cc2)cc1
[11]
  Activity: Active
[12]
  Activity: Active
[1]
  Ki: 38.9 nM

## CN(C)c1ccc(/C=C/C(=O)c2ccc(OCCOCCOCC[18F])cc2)cc1
[13]
  Drug uptake: 1.76 % ID/g
[2]
  Drug uptake: 1.07 % ID/g
[14]
  Drug uptake: 2.98 % ID/g
[3]
  Drug uptake: 1.94 % ID/g
[4]
  Drug uptake: 1.87 % ID/g
[5]
  Drug uptake: 2.35 % ID/g
[6]
  Drug uptake: 3.48 % ID/g
[7]
  Drug uptake: 1.08 % ID/g
[8]
  Drug uptake: 2.09 % ID/g
[9]
  Drug uptake: 1.52 % ID/g
[15]
  Drug uptake: 3.58 % ID/g
[16]
  Drug uptake: 1.8 % ID/g

— ChEMBL document CHEMBL1155231, “Fluoro-pegylated chalcones as positron emission tomography probes for in vivo imaging of beta-amyloid plaques in Alzheimer's disease” (J Med Chem, 2009)
